An excerpt weighted towards active compounds, which were near 3.8% of everything screened.
ARNT TACC3 PPI: ARNT/TACC3 interaction disruption; Q9Y6A5; inhibition, % at 9.99 µM; AlphaScreen His-ARNT PAS-B/GST-TACC3 binding, luminescence; TACC3 fragment carries E629A point mutation; actives 0.66% (n = 390,000);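 active = mean inhibition of replicates at least 50% and at least half of replicates each reaching 50%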;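 note: 0% = complete ARNT plus TACC3 wells and 100% = ARNT alone without TACC3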
Xi reactivation: reactivates the inactive X chromosome in mouse fibroblasts; XiGFP mouse fibroblasts, % GFP-positive cells imaging, 3 d; cells co-treated with 5-aza-dC sensitizer; scaled so ellipticine positive control = 100%; activation, % at 7.58 µM; AID 743238; actives 0.055% (n = 360,000);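 active = mean normalized replicate activation at least 10% and every replicate at or above 10%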;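 note: 0% = median of on-plate neutral control wells and 100% = ellipticine 6 µM median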
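assay system = SV40-immortalized XiGFP fibroblast cells, line 68-5-11 | buffer or medium = DMEM plus 5-aza-dC sensitizer | doses = single-point pinned compound dosing | times = 3-day compound exposure, then 15 min fixation at room temperature | benchmarks = positive control ellipticine, 6 µM final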
DENV2 CPE rescue: inhibitors of DENV2 cytopathic effect; DENV2-infected cells, cytopathic effect rescue, plate reader; CPE inhibition, % at 9.99 µM; actives 1.7% (n = 350,000); in the data active = CPE inhibition above about 20%, passing the limit was not always enough; tested in BHK-21 cells;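 note: 0% = median of neutral control wells and 100% = median of positive control wells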
SIRT5 inh: blocks human SIRT5 desuccinylation of peptide | Q9NXA8 | Purified SirT5, succinyl-peptide AMC, trypsin-coupled fluorescence | inhibition, % at 15 µM | actives 1.1% (n = 330,000) | AID 652115; in the data active = inhibition above about 15%
Target sequence (Q9NXA8 whole entry, looked up): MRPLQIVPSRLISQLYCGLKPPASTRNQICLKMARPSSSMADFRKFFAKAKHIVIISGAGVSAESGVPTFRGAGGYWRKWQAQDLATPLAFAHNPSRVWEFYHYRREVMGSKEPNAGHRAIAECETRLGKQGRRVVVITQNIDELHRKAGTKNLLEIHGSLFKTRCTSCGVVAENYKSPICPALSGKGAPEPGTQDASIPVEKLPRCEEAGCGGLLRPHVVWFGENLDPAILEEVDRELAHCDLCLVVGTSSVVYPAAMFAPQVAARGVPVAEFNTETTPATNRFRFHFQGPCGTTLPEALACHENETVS
FGF22 binding: shifts melting point of recombinant human FGF22; recombinant FGF22 thermal shift, SYPRO orange fluorescence; percent of sucrose octasulfate shift, DMSO zero; actives 1.5% (n = 340,000); activity (Tm shift, normalised), % at 9.99 µM; Q9HCT0; AID 651658;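 active = mean Tm shift, scaled 0 neutral to 100 positive control, at about 1.3% or above, every replicate too, limit read from the data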
Target sequence (Q9HCT0 whole entry, looked up): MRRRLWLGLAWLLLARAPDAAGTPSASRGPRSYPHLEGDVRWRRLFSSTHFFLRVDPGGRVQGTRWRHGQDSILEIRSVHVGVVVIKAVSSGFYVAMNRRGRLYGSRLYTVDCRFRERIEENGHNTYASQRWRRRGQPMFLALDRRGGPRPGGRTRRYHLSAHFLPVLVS
FN deposit inh: fibronectin deposition inhibition. AH1F fibroblasts, Alexa488-fibronectin deposition fluorescence, overnight. inhibition, % at 12.6 µM. actives 0.086% (n = 350,000);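 active = mean inhibition across replicates of 30% or more, regardless of how many single replicates reach that level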;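 note: positive control wells lacked labelled fibronectin entirely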
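Assay system: AH1F fibroblast monolayer, labelled fibronectin deposition. Amount: 10000 cells per well. Also added: labelled fibronectin 24 nM. Compound: single-point pinned compound. Incubation: cell attachment 1 h, compound and FN exposure overnight. Detection: fluorescence after three HBSS washes, excitation 485 nm, emission 525 nm. Read-out: inhibition of fibronectin deposition signal.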
Numbers without * were called inactive.

`C[C@@H]1CN([C@@H](C)CO)C(=O)c2cc(NC(=O)CCC(F)(F)F)ccc2O[C@@H]1CN(C)Cc1ccc(-c2ccccc2)cc1` gave ARNT TACC3 PPI -2.2, Xi reactivation -0.6, DENV2 CPE rescue 8.0, SIRT5 inh -0.9, FGF22 binding 0.0 and FN deposit inh 18.9.
`Cc1ccc(/C=C2\SC(=S)N(CCCC(=O)Nc3cccc(C(=O)O)c3)C2=O)cc1` gave ARNT TACC3 PPI 0.3, Xi reactivation 0.0, DENV2 CPE rescue 85.0*, SIRT5 inh -5.0, FGF22 binding 0.4 and FN deposit inh -4.5.
C[C@H](NC(=O)C[C@@H]1C=C[C@@H](NC(=O)C2CCC2)[C@@H](CO)O1)c1ccccc1 was read as ARNT TACC3 PPI -2.8, Xi reactivation -0.1, DENV2 CPE rescue -10.2, SIRT5 inh 1.7, FGF22 binding -0.1 and FN deposit inh -15.1.
`COC/C=C/C1=CC2=CC(=O)C(C)(OC(=O)c3cnc4ccccc4n3)C(=O)C2=CN1CCCOC(C)C` (configuration not stated) gave ARNT TACC3 PPI 10.8*, Xi reactivation 0.0, DENV2 CPE rescue 16.9, SIRT5 inh 2.2, FGF22 binding -0.7 and FN deposit inh 1.1.
For O=C(NCCc1ccccc1)[C@H]1[C@H](CO)[C@H]2Cn3c(cccc3=O)[C@H]2N1Cc1ccccc1 the results were ARNT TACC3 PPI -1.3, Xi reactivation 0.1, DENV2 CPE rescue 2.5, SIRT5 inh -3.7 and FGF22 binding 0.2.
CCN1CCN(CCNC(=O)c2ccc(CS(=O)(=O)c3c(Cl)cccc3Cl)o2)CC1 was read as ARNT TACC3 PPI 6.8, Xi reactivation 0.3, DENV2 CPE rescue inconclusive, FGF22 binding 0.2 and FN deposit inh -18.9.
C/C(=N\NC(=O)c1ccccc1)c1cc2cc([N+](=O)[O-])ccc2oc1=O was read as ARNT TACC3 PPI 76.9*, Xi reactivation 0.2 and FN deposit inh -0.3.
For CN(Cc1ccccc1)S(=O)(=O)c1cccs1 the results were ARNT TACC3 PPI 4.5, DENV2 CPE rescue 4.1 and SIRT5 inh 3.0.
For COc1ccc(S(=O)(=O)Nc2cccc3c2O[C@H](CN(C)C(=O)Nc2c(C)noc2C)[C@H](C)CN([C@H](C)CO)C3=O)cc1 the results were ARNT TACC3 PPI -3.4, Xi reactivation -0.1, DENV2 CPE rescue -0.6, SIRT5 inh 0.2 and FGF22 binding 0.3.
Screening COC(CNC(=O)c1ccc2c(c1)nc(C)n2-c1ccc(F)c(F)c1)OC returned ARNT TACC3 PPI 2.9 and FN deposit inh -6.1.
Screening CC(C)CC#Cc1ccc2c(c1)O[C@@H](CN(C)C(=O)NC1CCCC1)[C@H](C)CN([C@@H](C)CO)S2(=O)=O returned ARNT TACC3 PPI -4.1, Xi reactivation 0.1, DENV2 CPE rescue 5.0, SIRT5 inh 15.8*, FGF22 binding 0.1 and FN deposit inh -7.5.
CO[C@H]1CN(C)C(=O)c2ccc(NS(=O)(=O)c3cccc(C)c3)cc2OC[C@@H](C)NC[C@H]1C was read as ARNT TACC3 PPI -8.9, Xi reactivation 0.0, DENV2 CPE rescue 5.9, SIRT5 inh -6.3, FGF22 binding -0.3 and FN deposit inh -14.7.
For COc1ccc(C)cc1NC(=O)C(OC(=O)c1cnc(C)cn1)c1ccccc1 (configuration not stated) the results were ARNT TACC3 PPI 1.5, Xi reactivation 0.2, DENV2 CPE rescue 2.9, SIRT5 inh 1.7, FGF22 binding -0.2 and FN deposit inh 6.3.
For CN1C(=O)c2cc(NC(=O)Cc3cccs3)ccc2OC[C@H]2O[C@H](CC(=O)N[C@H]3CCN(Cc4ccccc4)C3)CC[C@H]21 the results were ARNT TACC3 PPI -11.1, Xi reactivation 0.1, DENV2 CPE rescue -3.1, SIRT5 inh 6.8, FGF22 binding -0.3 and FN deposit inh 2.7.
For OC(CNCc1ccccc1)COc1ccccc1 (configuration not stated) the results were ARNT TACC3 PPI -0.2, Xi reactivation 0.0, DENV2 CPE rescue -0.6, SIRT5 inh 24.0*, FGF22 binding 0.1 and FN deposit inh -15.7.
Screening CCN(CC)c1ccc2cc(-c3nc(-c4ccc(OC)cc4)cs3)c(=O)oc2c1 returned Xi reactivation 115.0*, DENV2 CPE rescue -6.4, FGF22 binding 0.4 and FN deposit inh inactive.
CC[C@]12c3[nH]c4cc(-c5ccco5)ccc4c3CCN1C(=O)[C@@H](CC(=O)NC/C=C(\C)CCC=C(C)C)C[C@@H]2C(=O)N1CCN(C(=O)c2ccco2)CC1 was read as ARNT TACC3 PPI -0.2.

Bioassay records: PubChem, Broad Institute
